Assay results of several laboratories.
Target: Serine/threonine-protein kinase Nek9 (NEK9, Homo sapiens, UniProt Q8TD19)
Sequence (Q8TD19 1-979, as in one of the studies): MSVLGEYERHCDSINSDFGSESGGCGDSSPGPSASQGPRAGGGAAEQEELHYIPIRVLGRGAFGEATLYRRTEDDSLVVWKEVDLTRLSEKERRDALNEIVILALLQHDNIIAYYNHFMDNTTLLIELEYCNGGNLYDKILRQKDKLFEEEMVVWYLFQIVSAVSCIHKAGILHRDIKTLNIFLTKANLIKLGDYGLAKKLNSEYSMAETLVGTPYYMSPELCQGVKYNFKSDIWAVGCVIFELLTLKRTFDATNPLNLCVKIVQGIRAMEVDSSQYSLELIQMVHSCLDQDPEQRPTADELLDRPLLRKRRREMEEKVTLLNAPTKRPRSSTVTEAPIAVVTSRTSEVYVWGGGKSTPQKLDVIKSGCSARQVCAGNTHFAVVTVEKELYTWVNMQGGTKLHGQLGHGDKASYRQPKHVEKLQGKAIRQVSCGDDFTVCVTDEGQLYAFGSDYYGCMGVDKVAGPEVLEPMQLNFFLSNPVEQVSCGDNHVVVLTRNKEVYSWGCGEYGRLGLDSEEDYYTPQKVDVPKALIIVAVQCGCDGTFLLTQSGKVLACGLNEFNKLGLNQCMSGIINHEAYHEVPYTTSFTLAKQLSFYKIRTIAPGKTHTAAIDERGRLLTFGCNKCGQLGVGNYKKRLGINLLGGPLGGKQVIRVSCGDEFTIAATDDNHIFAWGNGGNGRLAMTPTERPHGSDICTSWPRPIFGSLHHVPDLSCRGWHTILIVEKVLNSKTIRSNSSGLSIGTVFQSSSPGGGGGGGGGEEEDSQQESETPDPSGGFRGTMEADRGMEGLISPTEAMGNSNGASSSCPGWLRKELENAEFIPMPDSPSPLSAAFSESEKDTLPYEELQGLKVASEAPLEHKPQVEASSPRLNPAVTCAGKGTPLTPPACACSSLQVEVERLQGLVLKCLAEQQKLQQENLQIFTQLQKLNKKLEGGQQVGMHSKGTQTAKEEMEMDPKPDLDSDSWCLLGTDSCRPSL

CCOc1cc(-c2nncn2C)ccc1Nc1ncc2cc(C)nc(NCC(C)(C)C)c2n1 — inhibition (enzyme activity; inhibitor; FRET; 1 µM): < 15%
CN1CC(Oc2cnc(C#N)cc2-c2ccn3nc(NC(=O)C4CC4)cc3c2)C1 — inhibition (enzyme activity; inhibitor; 1 µM): -3%
O=C(O)[C@@H]1[C@@H](Cn2nnc3ccccc3c2=O)CC[C@H]1C(=O)c1ccc(OCCC2CCOCC2)cc1 — remaining binding (cell-free assay; competition with immobilised ligand; 1 µM): 100%
CC(C)(C)c1nc2c(s1)c1nc(N)ncc1c1ccc(NS(=O)(=O)c3c(F)cccc3F)c(F)c12 — remaining activity (enzyme activity; inhibitor; radiometric; 1 µM): 96%
Nc1c(C(=O)NCc2ccc(C(=O)NCCCC3CCCCC3)cc2)cnn1-c1ccccc1 — remaining binding (cell-free assay; competition with immobilised ligand; 0.1 µM): 100%
Cc1cnc(NC2CCOCC2)nc1-n1cnc(C(=O)NC(CN)c2cc(F)cc(Cl)c2)c1 (stereo not drawn) — remaining activity (enzyme activity; inhibitor; radiometric; 1 µM): 101%
C[C@H](NC(=O)c1cnc2n1[C@](C)(Cc1ccc(C#N)cc1)C(=O)N2c1cc(Cl)c(F)c(Cl)c1)C(=O)NC1(c2ccccn2)CC1 — remaining binding (cell-free assay; competition with immobilised ligand; 1 µM): 100%
Nc1ncnc2occ(-c3ccc(NC(=O)Nc4cc(C(F)(F)F)ccc4F)cc3)c12 — remaining signal (cell-free assay; inhibitor; 20 µM): 1.6%
Cc1cc(NC(=O)c2cccc3cc(-c4cccc5[nH]nc(N)c45)ccc23)ccc1F — activity vs control (enzyme activity; inhibitor; 0.1 µM): 126%
COc1cc2ncnc(Nc3ccc(Oc4ccccc4)c(C)c3C)c2cc1OC — inhibition (enzyme activity; inhibitor; 1 µM): 5%
CS(=O)(=O)CCNCc1ccc(-c2ccc3ncnc(Nc4ccc(OCc5cccc(F)c5)c(Cl)c4)c3c2)o1 — remaining signal (cell-free assay; 0.5 µM): 100%
COc1cc(Cl)c(C(=O)N[C@@H](CN[C@H]2CC[C@@H](N)CC2)Cc2ccc(C#N)cc2)cc1-c1ccc(CN[C@H](C)c2ccc(C)cc2)o1 — remaining activity (enzyme activity; inhibitor; 1 µM): 127%
O=C1NC(=O)c2cc(Nc3ccc(F)cc3)c(Nc3ccc(F)cc3)cc21 — remaining signal (cell-free assay; 0.5 µM): 107%
O=C(Nc1cnn(-c2csc(C(=O)NC3COC3)c2)c1)Nc1c(F)cccc1Cl — remaining activity (enzyme activity; inhibitor; 5 µM): 88.4%
CS(=O)(=O)c1cc(C2(NC(=O)c3cncc4c3cnn4-c3ccc(F)cc3)CC2)ccn1 — remaining binding (cell-free assay; competition with immobilised ligand; 1 µM): 100%
N#CCCc1ccc2c(c1)-c1[nH]c3ccc([N+](=O)[O-])cc3c1CC(=O)N2 — remaining signal (cell-free assay; 0.5 µM): 103%
CCCOc1ccc([C@@H]2[C@@H](C(=O)O)[C@H](c3ccc4c(c3)OCO4)CN2CC(=O)Nc2c(CC)cccc2CC)cc1 — remaining binding (cell-free assay; competition with immobilised ligand; 1 µM): 100%
COc1cc(Nc2c(C#N)cnc3cc(OCCCN4CCN(C)CC4)c(OC)cc23)c(Cl)cc1Cl — remaining signal (cell-free assay; 0.5 µM): 94%
